In data set [1] the target is SPOP^MATH (Homo sapiens, UniProt O43791). Kind of data set: Surface Plasmon Resonance. The following applies: Surface Plasmon Resonance (BIACORE), wildtype SPOP^MATH. It is filed as binding. The method in brief: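 SPOP MATH domain expressed in E. coli BL21(DE3) GOLD as a GST fusion and purified by affinity, ion-exchange and gel-filtration chromatography. Binding of substrate-derived SPOP-binding-consensus peptides was measured by surface plasmon resonance on a BIACORE3000, and binding constants were reported.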

Data set [2] deals with Puc^1-390 (Drosophila). Kind of data set: AUC.
For data set [3], the target named is Puc^1-390 (Drosophila). Kind of data set: AUC. The source holds these as a separate data set.
Another data set has as its target Puc^93-107 (Drosophila). The experiment in a line: SPR.
The data set “crystal structure” concerns the molecule itself. Kind of data set: crystal structure.
The target in another data set is Cul3^NTD (UniProt Q13618 1-384). The experiment in a line: AUC.
For data set [4], the target named is SPOP^MATH (human, UniProt O43791 28-166). Kind of data set: crystal structure.
The data set “AUC” concerns the molecule itself. The experiment in a line: AUC.

Residue numbers refer to the chain shown, from its start. Names and notes keep the numbering of the source. Like-named read-outs stand apart in the source and are kept apart here. No end group written: not given here.

Sequence of Cul3^NTD (Q13618 1-384): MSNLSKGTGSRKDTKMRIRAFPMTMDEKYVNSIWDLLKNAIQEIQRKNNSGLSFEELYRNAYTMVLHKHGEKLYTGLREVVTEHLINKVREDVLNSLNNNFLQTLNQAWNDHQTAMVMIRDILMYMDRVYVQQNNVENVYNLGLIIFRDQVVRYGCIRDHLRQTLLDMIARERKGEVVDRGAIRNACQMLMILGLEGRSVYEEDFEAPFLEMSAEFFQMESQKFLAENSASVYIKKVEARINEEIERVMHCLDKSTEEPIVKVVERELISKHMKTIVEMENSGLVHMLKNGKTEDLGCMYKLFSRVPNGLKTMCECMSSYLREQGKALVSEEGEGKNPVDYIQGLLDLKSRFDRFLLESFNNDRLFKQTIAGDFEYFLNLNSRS

As for “Ac-LACDEVTSTTSSSTA (N-terminus assumed) [Puc^93-107]”, the “binding to SPOP^MATH (result in words)” value on SPOP^MATH [1] is “sufficient for binding”.
As for DSTTEGTPADGFTVL [MacroH2A pep2], the “binding to SPOP^MATH (result in words)” value at SPOP^MATH [1] is recorded as “negligible binding”.
For “SPOP^MATH-BTB+ (from UniProt O43791 28-329) (domain or fragment)”, the stoichiometry N with Puc^1-390 (Drosophila) [2] and with Puc^1-390 (Drosophila) [3] was 2 SPOP per Puc in each case.
On to “MacroH2A^166-179: Synthetic peptide for the MacroH2A SPOP-binding region, residues 166-179 (KAASADSTTEGTPAD)”, for which the “binding to SPOP^MATH (result in words)” value with SPOP^MATH [1] is given as “sufficient for binding”.
The molecule “SPOP^MATH (from UniProt O43791 28-166) (domain or fragment)” yielded a Kd with Puc^93-107 (Drosophila) of 4 µM.

B1: Gig^1-258 (domain or fragment, human, UniProt Q9H2C0 1-258, looked up)
chain: MAEGSAVSDPQHAARLLRALSSFREESRFCDAHLVLDGEEIPVQKNILAAASPYIRTKLNYNPPKDDGSTYKIELEGISVMVMREILDYIFSGQIRLNEDTIQDVVQAADLLLLTDLKTLCCEFLEGCIAAENCIGIRDFALHYCLHHVHYLATEYLETHFRDVSSTEEFLELSPQKLKEVISLEKLNVGNERYVFEAVIRWIAHDTEIRKVHMKDVMSALWVSGLDSSYLREQMLNEPLVREIVKECSNIPLSQPQQ
modifications: selenomethionines (structure phased by SAD)
In the case of B1, the binding result in “crystal structure” is reported as “binds”.

B2: SPOP^BTB+ (domain or fragment, human, UniProt O43791 172-329, looked up)
chain: GQNTMNMVKVPECRLADELGGLWENSRFTDCCLCVAGQEFQAHKAILAARSPVFSAMFEHEMEESKKNRVEINDVEPEVFKEMMCFIYTGKAPNLDKMADDLLAAADKYALERLKVMCEDALCSNLSVENAAEILILADLHSADQLKTQAVDFINYHA
With B2, the binding result in “crystal structure” is “binds”. Besides, in the data set with Cul3^NTD, the “stoichiometry N” value was 1 SPOP per Cul3 (2:2).

B3: SPOP^BTB+ L186D, L190D, L193D, I217K (domain or fragment, human, UniProt O43791 172-329, looked up)
chain: B2 chain with L15D, L19D, L22D, I46K
Turning to B3, the “stoichiometry N” value with Cul3^NTD is 1 SPOP per Cul3 (1:1).

B4: MacroH2A_pep1 (peptide)
peptide: KAASADSTTEGTPAD
In the case of B4, in the data set with SPOP^MATH [4], the binding result is reported as “binds”.

B5: Ci SBC2 peptide (peptide)
peptide: NTLFPDVSSSTH
In the case of B5, the binding result in the data set with SPOP^MATH [4] is recorded as “binds”.

B6: SPOP^BTB (domain or fragment, human, UniProt O43791 173-297, looked up)
chain: QNTMNMVKVPECRLADELGGLWENSRFTDCCLCVAGQEFQAHKAILAARSPVFSAMFEHEMEESKKNRVEINDVEPEVFKEMMCFIYTGKAPNLDKMADDLLAAADKYALERLKVMCEDALCSNL
With B6, the “stoichiometry N” value with Cul3^NTD was 1 SPOP per Cul3 (2:2).

B7: SPOP^MATH-BTB+ (domain or fragment, human, UniProt O43791 28-329, looked up)
chain: KVVKFSYMWTINNFSFCREEMGEVIKSSTFSSGANDKLKWCLRVNPKGLDEESKDYLSLYLLLVSCPKSEVRAKFKFSILNAKGEETKAMESQRAYRFVQGKDWGFKKFIRRDFLLDEANGLLPDDKLTLFCEVSVVQDSVNISGQNTMNMVKVPECRLADELGGLWENSRFTDCCLCVAGQEFQAHKAILAARSPVFSAMFEHEMEESKKNRVEINDVEPEVFKEMMCFIYTGKAPNLDKMADDLLAAADKYALERLKVMCEDALCSNLSVENAAEILILADLHSADQLKTQAVDFINYHA
B7: the binding result in “AUC” was “binds”.

B8: Puc SBC1_pep1 (peptide)
peptide: DEVTSTTSSS
For B8, in the data set with SPOP^MATH [4], the binding result is “binds”.

The values are drawn from article PMC2847577 (Molecular cell, 2009).
